We go through nine molecules from ChEMBL document CHEMBL1124631, “3-(aminoalkyl)-1,2,3,4-tetrahydro-5H-[1]benzopyrano[3,4-c] pyridin-5-ones as potential anticholinergic bronchodilators” (1989).

SMILES strings stand for the structures.

The subject of one experiment is Cavia porcellus. Briefly: Methacholine challenge test was performed on guinea pigs by administration of compound at 25 mg/kg perorally. In kind it is functional. The note with it: route oral. The gist of the method: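 Hartley guinea pigs, six per treatment, dosed orally at 25 mg/kg 15 min before challenge. Exposed for 10 min to 0.1% methacholine chloride aerosol from two nebulizers in a closed chamber, air pressure 10 lb/in.². Time from aerosol onset to collapse recorded and averaged ± S.E.M. Non-collapsing animals removed at 10 min and scored 10.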

Experiment [1] is filed under the species Canis familiaris. Briefly: Pulmonary selectivity measured as the ratio of salivation and bronchospasm. In kind it is functional, Canis lupus familiaris, Bronchiole. The gist of the method:
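Pilocarpine-infused dog model measuring pulmonary resistance and salivary output under cumulative iv doses (1–10,000 μg/kg). ID50 for each response by log dose–response linear regression. Selectivity = ID50 for salivation inhibition divided by ID50 for bronchospasm inhibition. Most compounds tested in one dog.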

Experiment [2] is filed under the species Canis familiaris. As to the kind of experiment: Compound dose for inhibiting dog cholinergic bronchoconstriction by 50% of control value. It is filed as functional. The note with it: Canis lupus familiaris, Lung; read-out: ID50 (the source's name). Put shortly: (§1)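 Dogs with femoral vein cannulated; respiratory rate, heart rate and arterial pressure monitored. Bunolol 0.5 mg/kg iv given 30 min before pilocarpine nitrate infusion (0.2 mg/kg/h) to induce bronchospasm and salivation. Saliva collected from catheterized Wharton's duct every 5 min. Cumulative iv doses 1–10,000 μg/kg given every 5 min. ID50 by linear regression of log cumulative dose vs % inhibition. Mostly one dog per compound.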

The species entered for experiment [3] is Canis familiaris. Briefly: Inhibition of dog salivation by 50% of control value. The settings on record: Canis lupus familiaris; read-out: ID50 (the source's name). It is filed as functional. Put shortly:
as §1

For the molecule `COc1ccc2c3c(c(=O)oc2c1)CN(CCN1CCCCCC1)CC3`, in the experiment with Cavia porcellus, the Collapse time is on record as 8 min. For the same molecule, in the experiment listed under Canis familiaris [1], the Ratio is listed as 1.8. Also, the values for the ED50 in the experiment filed under Canis familiaris [2] and in the experiment listed under Canis familiaris [3] were 0.223 mg/kg and 0.398 mg/kg, respectively.

Regarding `Cc1ccc2c3c(c(=O)oc2c1)CN(CCN1CC2CCC(CC2)C1)CC3`, in the experiment on Cavia porcellus, the Collapse time came out at 5 min. Besides, in the experiment listed under Canis familiaris [1], the Ratio is on record as 1.9. Further, the figures for the ED50 in the experiment listed under Canis familiaris [2] and in the experiment listed under Canis familiaris [3] were 0.235 mg/kg and 0.452 mg/kg, respectively.

For the molecule `CCNC(C)CN1CCc2c(c(=O)oc3cc(C)ccc23)C1` (stereo unspecified), the Collapse time in the experiment on Cavia porcellus amounted to 10 min. The Ratio in the experiment filed under Canis familiaris [1] turned out to be 0.36. Further, the ED50 is 0.627 mg/kg in the experiment filed under Canis familiaris [2] and 0.225 mg/kg in the experiment filed under Canis familiaris [3].

Molecule `CCOc1cc2oc(=O)c3c(c2cc1OCC)CCN(CC(C)N1CCCC1)C3` (stereo unspecified) gave a Collapse time in the experiment on Cavia porcellus of 9.4 min. Further, the Ratio in the experiment filed under Canis familiaris [1] is 1.6. Besides, the ED50 in the experiment listed under Canis familiaris [2] was 0.099 mg/kg; in the experiment listed under Canis familiaris [3], 0.163 mg/kg.

As for `CCN(CC)CCN1CCc2c(c(=O)oc3cc(OC)ccc23)C1`, the Collapse time in the experiment on Cavia porcellus stood at 8 min. Besides, the Ratio in the experiment listed under Canis familiaris [1] is listed as 0.4. Further, the ED50 in the experiment filed under Canis familiaris [2] stood at 0.394 mg/kg; in the experiment filed under Canis familiaris [3] it was 0.158 mg/kg.

In the experiment with Cavia porcellus, `CCOc1cc2oc(=O)c3c(c2cc1OCC)CCN(CCN1CC2CCC(CC2)C1)C3` yielded a Collapse time of 6.3 min. Further, the Ratio in the experiment listed under Canis familiaris [1] was found to be 0.79. In addition, the ED50 in the experiment listed under Canis familiaris [2] is 0.267 mg/kg; in the experiment listed under Canis familiaris [3], 0.21 mg/kg.

On to `COc1cc2oc(=O)c3c(c2cc1OC)CCN(CCN1CC2CCC(CC2)C1)C3`, for which the Collapse time in the experiment with Cavia porcellus stood at 5 min. In addition, the Ratio in the experiment filed under Canis familiaris [1] turned out to be 4.7. In addition, the ED50 in the experiment listed under Canis familiaris [2] was 0.113 mg/kg; in the experiment filed under Canis familiaris [3], 0.53 mg/kg.

In the experiment on Cavia porcellus, `CCCN(C)C(C)CN1CCc2c(c(=O)oc3cc(OC)ccc23)C1` (stereo unspecified) registered a Collapse time of 10 min. Besides, the Ratio in the experiment listed under Canis familiaris [1] is 1.2. Further, the ED50 in the experiment filed under Canis familiaris [2] turned out to be 0.073 mg/kg; in the experiment listed under Canis familiaris [3], 0.084 mg/kg.

Molecule `CC(CN1CCc2c(c(=O)oc3ccccc23)C1)N1CCCC1` (stereo unspecified) gave a Collapse time in the experiment with Cavia porcellus of 10 min. Besides, in the experiment filed under Canis familiaris [1], the Ratio is 2.2. Also, the ED50 in the experiment listed under Canis familiaris [2] was determined as 0.088 mg/kg; in the experiment filed under Canis familiaris [3], 0.19 mg/kg.
